Measured values reported in ChEMBL document CHEMBL1140232, “Surprising alteration of antibacterial activity of 5"-modified neomycin against resistant bacteria” (2008).
Converted amounts (≈) assume the structure as drawn.

Columns and labels:
Enterococcus [1] = experiment: Ratio of kcat to Km of Enterococcus APH(3')-3a
Escherichia coli [2] = experiment: Antibacterial activity against Escherichia coli TG1 pSF815 plasmid encoded for AAC(6')/APH(2') after 12 to 18 hrs; type: functional
In short: (§1)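 Broth microdilution. Bacterial suspension adjusted with broth to absorbance 0.08–0.1 at 625 nm, diluted further in broth, and mixed in wells with 2-fold serial dilutions of compound. Plates incubated at 35°C for 12–18 h. MIC is the lowest concentration inhibiting growth; each determination repeated at least three times.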

Escherichia coli [3] = experiment: Antibacterial activity against Escherichia coli TG1 pTZ19U-3 plasmid encoded for APH(3')-1 after 12 to 18 hrs; type: functional; in short: as §1
Enterococcus [4] = experiment: Activity of Enterococcus APH(3')-3a
Escherichia coli [5] = experiment: Antibacterial activity against aminoglycoside-susceptible Escherichia coli ATCC 25922 after 12 to 18 hrs; type: functional; in short: as §1
Escherichia coli [6] = experiment: Antibacterial activity against aminoglycoside-susceptible Escherichia coli TG1 after 12 to 18 hrs; type: functional; in short: as §1
Escherichia coli [7] = experiment: Antibacterial activity against Escherichia coli TG1 pET28a plasmid encoded for APH(3')-3a after 12 to 18 hrs; type: functional; in short: as §1
Staphylococcus aureus = experiment: Antibacterial activity against aminoglycoside-susceptible Staphylococcus aureus ATCC 25923 after 12 to 18 hrs; type: functional; in short: as §1

| SMILES | kcat/Km (Enterococcus [1]) [×10⁴ /M/s] | MIC (Escherichia coli [2]) [mg/L] | MIC (Escherichia coli [3]) [mg/L] | Km (Enterococcus [4]) [µM] | Vmax (Enterococcus [4]) [µmol/min/mg] | kcat (Enterococcus [4]) [s⁻¹] | MIC (Escherichia coli [5]) [mg/L] | MIC (Escherichia coli [6]) [mg/L] | MIC (Escherichia coli [7]) [mg/L] | MIC (Staphylococcus aureus) [mg/L] |
| --- | --- | --- | --- | --- | --- | --- | --- | --- | --- | --- |
| NC[C@@H]1O[C@H](O[C@H]2[C@@H](O)[C@H](O[C@@H]3[C@@H](O)[C@H](N)C[C@H](N)[C@H]3O[C@H]3O[C@H](CN)[C@@H](O)[C@H](O)[C@H]3N)O[C@@H]2CNC(=O)c2cc(-c3ccccc3)nc3ccccc23)[C@H](N)[C@@H](O)[C@@H]1O | 0.048 | 16 (≈ 18.9 µM) | ≥ 2000 | 400 | 0.38 | 0.19 | 8 (≈ 9.47 µM) | 8 (≈ 9.47 µM) | 32 (≈ 37.9 µM) | 4 (≈ 4.73 µM) |
| C[C@@H](N)C(=O)NC[C@H]1O[C@@H](O[C@@H]2[C@@H](O)[C@H](N)C[C@H](N)[C@H]2O[C@H]2O[C@H](CN)[C@@H](O)[C@H](O)[C@H]2N)[C@H](O)[C@@H]1O[C@H]1O[C@@H](CN)[C@@H](O)[C@H](O)[C@H]1N | 0.65 | 16 (≈ 23.4 µM) | ≥ 2000 | 63 | 0.82 | 0.41 | 16 (≈ 23.4 µM) | 16 (≈ 23.4 µM) | 64 (≈ 93.5 µM) | 1 (≈ 1.46 µM) |
| NC[C@@H]1O[C@H](O[C@H]2[C@@H](O)[C@H](O[C@@H]3[C@@H](O)[C@H](N)C[C@H](N)[C@H]3O[C@H]3O[C@H](CN)[C@@H](O)[C@H](O)[C@H]3N)O[C@@H]2Cn2cc(CNC(=O)C3CCNCC3)nn2)[C@H](N)[C@@H](O)[C@@H]1O | 0.12 | 32 (≈ 39.7 µM) | ≥ 2000 | 171 | 0.41 | 0.21 | 16 (≈ 19.9 µM) | 16 (≈ 19.9 µM) | 64 (≈ 79.4 µM) | 4 (≈ 4.96 µM) |
| C[C@H](N)C(=O)NC[C@H]1O[C@@H](O[C@@H]2[C@@H](O)[C@H](N)C[C@H](N)[C@H]2O[C@H]2O[C@H](CN)[C@@H](O)[C@H](O)[C@H]2N)[C@H](O)[C@@H]1O[C@H]1O[C@@H](CN)[C@@H](O)[C@H](O)[C@H]1N | 0.75 | 16 (≈ 23.4 µM) | ≥ 2000 | 60 | 0.9 | 0.45 | 8 (≈ 11.7 µM) | 8 (≈ 11.7 µM) | 64 (≈ 93.5 µM) | 0.5 (≈ 0.73 µM) |
| CC(=O)NCC1CN(Cc2cn(C[C@H]3O[C@@H](O[C@@H]4[C@@H](O)[C@H](N)C[C@H](N)[C@H]4O[C@H]4O[C@H](CN)[C@@H](O)[C@H](O)[C@H]4N)[C@H](O)[C@@H]3O[C@H]3O[C@@H](CN)[C@@H](O)[C@H](O)[C@H]3N)nn2)C(=O)O1 (stereo not given in full) | 0.13 | 32 (≈ 38.3 µM) | ≥ 2000 | 160 | 0.41 | 0.21 | 32 (≈ 38.3 µM) | 16 (≈ 19.1 µM) | 125 (≈ 150 µM) | 4 (≈ 4.79 µM) |
| NC[C@@H]1O[C@@H](O[C@H]2[C@H](O)[C@@H](O[C@H]3O[C@H](CO)[C@@H](O)[C@H](N)[C@H]3O)[C@H](N)C[C@@H]2N)[C@@H](O)[C@H](O)[C@H]1O [KANAMYCIN A] | 42.4 |  |  | 8.2 | 6.96 | 3.48 |  |  | 125 (≈ 258 µM) |  |
| NC[C@@H]1O[C@H](O[C@H]2[C@@H](O)[C@H](O[C@@H]3[C@@H](O)[C@H](N)C[C@H](N)[C@H]3O[C@H]3O[C@H](CN)[C@@H](O)[C@H](O)[C@H]3N)O[C@@H]2CNC(=O)[C@@H](N)CO)[C@H](N)[C@@H](O)[C@@H]1O | 1.2 | 16 (≈ 22.8 µM) | ≥ 2000 | 42 | 1.01 | 0.51 | 8 (≈ 11.4 µM) | 8 (≈ 11.4 µM) | 32 (≈ 45.7 µM) | 1 (≈ 1.43 µM) |
| NC[C@@H]1O[C@H](O[C@H]2[C@@H](O)[C@H](O[C@@H]3[C@@H](O)[C@H](N)C[C@H](N)[C@H]3O[C@H]3O[C@H](CN)[C@@H](O)[C@H](O)[C@H]3N)O[C@@H]2Cn2cc(CNC(=O)c3cc(-c4ccccc4)nc4ccccc34)nn2)[C@H](N)[C@@H](O)[C@@H]1O | 0.037 | 32 (≈ 34.6 µM) | 500 (≈ 540 µM) | 410 | 0.3 | 0.15 | 32 (≈ 34.6 µM) | 8 (≈ 8.64 µM) | 16 (≈ 17.3 µM) | 8 (≈ 8.64 µM) |
| NCC[C@H](O)C(=O)NC[C@H]1O[C@@H](O[C@@H]2[C@@H](O)[C@H](N)C[C@H](N)[C@H]2O[C@H]2O[C@H](CN)[C@@H](O)[C@H](O)[C@H]2N)[C@H](O)[C@@H]1O[C@H]1O[C@@H](CN)[C@@H](O)[C@H](O)[C@H]1N | 0.94 | 16 (≈ 22.4 µM) | ≥ 2000 | 50 | 0.93 | 0.47 | 8 (≈ 11.2 µM) | 16 (≈ 22.4 µM) | 125 (≈ 175 µM) | 1 (≈ 1.4 µM) |
